Measured values as given in ChEMBL document CHEMBL4765363, “Design, synthesis and biological evaluation of 4-aniline quinazoline derivatives conjugated with hydrogen sulfide (HS) donors as potent EGFR inhibitors against L858R resistance mutation” (Eur J Med Chem, 2020).

Assays:
[1] = tested on: Epidermal growth factor receptor (Homo sapiens), P00533 [L858R]; settings: BaF3, time 72.0 hrs
[2] = target: Epidermal growth factor receptor (Homo sapiens) (UniProt P00533); settings: BaF3, time 72.0 hrs
[3] = target: Epidermal growth factor receptor (Homo sapiens) (UniProt P00533); assay: Inhibition of wild type EGFR in human A549 cells assessed as cell growth inhibition measured after 72 hrs by Celltiter-Glo luminescent cell viability assay; assay type: cell-based
How it was run: (§1)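 Cells seeded at 2500-3000 per well and exposed to test agents across a concentration series for 72 h. Viability read by CellTiter-Glo luminescence, normalized to DMSO controls. Mean of three independent measurements (standard error <20%); GI50 obtained by curve fitting. Single-concentration readout is proliferation rate at 10 µM.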

[4] = tested on: Epidermal growth factor receptor (Homo sapiens), P00533 [L858R]; settings: NCI-H3255, time 72.0 hrs
[5] = tested on: Epidermal growth factor receptor (Homo sapiens), P00533 [L858R,T790M]; settings: BaF3, time 72.0 hrs
[6] = target: Epidermal growth factor receptor (Mus musculus) (UniProt Q01279); settings: BaF3, time 72.0 hrs
[7] = Induction of H2S generation in pH 7.4 PBS:acetone buffer at 20 uM measured after 2 hrs by NIR-HS probe based fluorescence spectrophotometric method; assay type: functional
How it was run: (§2)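 Compound at 20 µM incubated with NIR-HS (10 µM) in PBS:acetone 2:3 at 37 °C, sampled from 0 to 180 min (0, 5, 30, 60, 90, 120, 150, 180 min). Emission read at 723 nm (ex 670 nm). H2S quantified against a Na2S calibration curve (0-8 µM, same probe and conditions, 3 h, F/F0 at 723 nm).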

[8] = Induction of H2S generation in pH 7.4 PBS:acetone buffer at 10 to 200 uM measured after 3 hrs by NIR-HS probe based fluorescence spectrophotometric method; assay type: functional; settings: dose 10-200 µM
How it was run: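 NIR-HS probe (10 µM) incubated with compound (0, 5, 10, 50, 100, 200 µM) in PBS:acetone 2:3 (pH 7.4) at 37 °C for 3 h. Fluorescence read at ex 670 / em 723 nm.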

[9] = tested on: Epidermal growth factor receptor (Homo sapiens), P00533 [L858R]; assay: Inhibition of EGFR L858R mutant phosphorylation at Y1068 residue in human NCI-H3255 cells measured after 4 hrs by Western blot analysis; assay type: cell-based
How it was run: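 H3255 cells treated with a range of concentrations for 4 h, then lysed in cold RIPA containing 1% PMSF. Lysate protein quantified by BCA, separated by SDS-PAGE and transferred to PVDF. Blocked in 5% milk, probed with anti-phospho-EGFR (Y1068) and developed by ECL.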

NCI-H3255 [10] = assay: Cell cycle arrest in human NCI-H3255 cells assessed as accumulation at G2/M phase at 1 uM measured after 72 hrs by propidium iodide staining based flow cytometry (reference value: 10.18%); assay type: functional
How it was run: (§3)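 H3255 cells in 10% FBS/RPMI given DMSO or compound at 1, 5 or 10 µM for 72 h, then washed in cold PBS, fixed in 70% cold ethanol and held overnight at -20 °C. Stained with PI/RNase buffer for 15 min at room temperature, then analysed by flow cytometry with ModFit phase modelling.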

NCI-H3255 [11] = assay: Cell cycle arrest in human NCI-H3255 cells assessed as accumulation at G2/M phase at 10 uM measured after 72 hrs by propidium iodide staining based flow cytometry (reference value: 10.18%); assay type: functional
How it was run: as §3

NCI-H3255 [12] = assay: Cell cycle arrest in human NCI-H3255 cells assessed as accumulation at G0/G1 phase at 10 uM measured after 72 hrs by propidium iodide staining based flow cytometry (reference value: 53.55%); assay type: functional
How it was run: as §3

[13] = tested on: Epidermal growth factor receptor (Homo sapiens), P00533 [L858R]; assay: Inhibition of EGFR L858R mutant in human NCI-H3255 cells assessed as cell growth inhibition measured after 72 hrs in presence of ZnCl2 by Celltiter-Glo luminescent cell viability assay; assay type: cell-based
[14] = Induction of H2S generation in pH 7.4 PBS:acetone buffer at 20 uM measured within 1 hr by NIR-HS probe based fluorescence spectrophotometric method; assay type: functional
How it was run: as §2

HUVEC = assay: Cytotoxicity against HUVEC assessed as reduction in cell viability measured after 72 hrs by Celltiter-Glo luminescent cell viability assay; assay type: cell-based; settings: Homo sapiens
How it was run: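 Cells seeded at 2500-3000 per well, exposed to a range of compound concentrations for 72 h. Viability read by CellTiter-Glo luminescence. Data normalised to DMSO controls, given as the mean of three independent measurements, with IC50 obtained by curve fitting.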

[15] = tested on: Epidermal growth factor receptor (Homo sapiens), P00533 [C797S]; assay: Inhibition of TEL-fused EGFR C797S mutant (unknown origin) transfected in mouse BaF3 cells assessed as reduction in cell proliferation incubated for 72 hrs by Celltiter-Glo luminescent cell viability assay; assay type: cell-based
How it was run: as §1

NCI-H3255 [16] = assay: Cell cycle arrest in human NCI-H3255 cells assessed as accumulation at G0/G1 phase at 5 uM measured after 72 hrs by propidium iodide staining based flow cytometry (reference value: 53.55%); assay type: functional
How it was run: as §3

NCI-H3255 [17] = assay: Cell cycle arrest in human NCI-H3255 cells assessed as accumulation at S phase at 5 uM measured after 72 hrs by propidium iodide staining based flow cytometry (reference value: 36.26%); assay type: functional
How it was run: as §3

NCI-H3255 [18] = assay: Cell cycle arrest in human NCI-H3255 cells assessed as accumulation at G2/M phase at 5 uM measured after 72 hrs by propidium iodide staining based flow cytometry (reference value: 10.18%); assay type: functional
How it was run: as §3

NCI-H3255 [19] = assay: Cell cycle arrest in human NCI-H3255 cells assessed as accumulation at S phase at 10 uM measured after 72 hrs by propidium iodide staining based flow cytometry (reference value: 36.26%); assay type: functional
How it was run: as §3

NCI-H3255 [20] = assay: Cell cycle arrest in human NCI-H3255 cells assessed as accumulation at G0/G1 phase at 1 uM measured after 72 hrs by propidium iodide staining based flow cytometry (reference value: 53.55%); assay type: functional
How it was run: as §3

NCI-H3255 [21] = assay: Cell cycle arrest in human NCI-H3255 cells assessed as accumulation at S phase at 1 uM measured after 72 hrs by propidium iodide staining based flow cytometry (reference value: 36.26%); assay type: functional
How it was run: as §3

NCI-H3255 [22] = assay: Antiproliferative activity against human NCI-H3255 cells assessed as cell growth inhibition at 10 uM measured after 72 hrs by Celltiter-Glo luminescent cell viability assay relative to control; settings: NCI-H3255, 72 h

Epidermal growth factor receptor (Homo sapiens), P00533 [L858R], sequence (P00533 whole entry L858R): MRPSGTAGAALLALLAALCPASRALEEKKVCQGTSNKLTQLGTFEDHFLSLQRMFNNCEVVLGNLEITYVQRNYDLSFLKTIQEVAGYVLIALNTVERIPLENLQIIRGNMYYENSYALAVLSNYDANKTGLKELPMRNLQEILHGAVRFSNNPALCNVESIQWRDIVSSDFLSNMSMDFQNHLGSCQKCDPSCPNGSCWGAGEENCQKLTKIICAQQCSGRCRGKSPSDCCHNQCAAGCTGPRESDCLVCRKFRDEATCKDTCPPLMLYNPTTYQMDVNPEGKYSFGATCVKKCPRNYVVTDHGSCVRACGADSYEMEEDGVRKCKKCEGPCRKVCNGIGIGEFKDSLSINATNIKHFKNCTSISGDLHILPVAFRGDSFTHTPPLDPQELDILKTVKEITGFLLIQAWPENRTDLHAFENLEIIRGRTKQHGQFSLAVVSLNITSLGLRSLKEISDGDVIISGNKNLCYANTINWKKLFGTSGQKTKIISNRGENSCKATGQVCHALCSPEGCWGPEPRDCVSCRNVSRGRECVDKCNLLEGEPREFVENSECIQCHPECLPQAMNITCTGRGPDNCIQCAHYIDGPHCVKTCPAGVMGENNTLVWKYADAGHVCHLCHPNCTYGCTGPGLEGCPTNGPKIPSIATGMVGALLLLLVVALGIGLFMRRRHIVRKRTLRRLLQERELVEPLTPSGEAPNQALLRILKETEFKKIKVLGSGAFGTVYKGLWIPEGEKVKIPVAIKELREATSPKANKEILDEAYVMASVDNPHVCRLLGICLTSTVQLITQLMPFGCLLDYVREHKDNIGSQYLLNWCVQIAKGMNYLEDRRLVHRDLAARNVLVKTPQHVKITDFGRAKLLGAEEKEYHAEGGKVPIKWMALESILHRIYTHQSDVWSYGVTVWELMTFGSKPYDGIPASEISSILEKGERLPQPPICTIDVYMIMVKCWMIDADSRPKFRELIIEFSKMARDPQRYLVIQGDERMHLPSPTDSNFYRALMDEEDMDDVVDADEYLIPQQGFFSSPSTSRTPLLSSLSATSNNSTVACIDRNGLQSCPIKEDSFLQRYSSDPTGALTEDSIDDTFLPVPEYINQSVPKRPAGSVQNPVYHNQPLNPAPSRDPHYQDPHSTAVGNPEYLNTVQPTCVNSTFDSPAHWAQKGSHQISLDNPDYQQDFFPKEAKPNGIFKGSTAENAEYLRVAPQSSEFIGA
Epidermal growth factor receptor (Mus musculus), sequence (Q01279 whole entry): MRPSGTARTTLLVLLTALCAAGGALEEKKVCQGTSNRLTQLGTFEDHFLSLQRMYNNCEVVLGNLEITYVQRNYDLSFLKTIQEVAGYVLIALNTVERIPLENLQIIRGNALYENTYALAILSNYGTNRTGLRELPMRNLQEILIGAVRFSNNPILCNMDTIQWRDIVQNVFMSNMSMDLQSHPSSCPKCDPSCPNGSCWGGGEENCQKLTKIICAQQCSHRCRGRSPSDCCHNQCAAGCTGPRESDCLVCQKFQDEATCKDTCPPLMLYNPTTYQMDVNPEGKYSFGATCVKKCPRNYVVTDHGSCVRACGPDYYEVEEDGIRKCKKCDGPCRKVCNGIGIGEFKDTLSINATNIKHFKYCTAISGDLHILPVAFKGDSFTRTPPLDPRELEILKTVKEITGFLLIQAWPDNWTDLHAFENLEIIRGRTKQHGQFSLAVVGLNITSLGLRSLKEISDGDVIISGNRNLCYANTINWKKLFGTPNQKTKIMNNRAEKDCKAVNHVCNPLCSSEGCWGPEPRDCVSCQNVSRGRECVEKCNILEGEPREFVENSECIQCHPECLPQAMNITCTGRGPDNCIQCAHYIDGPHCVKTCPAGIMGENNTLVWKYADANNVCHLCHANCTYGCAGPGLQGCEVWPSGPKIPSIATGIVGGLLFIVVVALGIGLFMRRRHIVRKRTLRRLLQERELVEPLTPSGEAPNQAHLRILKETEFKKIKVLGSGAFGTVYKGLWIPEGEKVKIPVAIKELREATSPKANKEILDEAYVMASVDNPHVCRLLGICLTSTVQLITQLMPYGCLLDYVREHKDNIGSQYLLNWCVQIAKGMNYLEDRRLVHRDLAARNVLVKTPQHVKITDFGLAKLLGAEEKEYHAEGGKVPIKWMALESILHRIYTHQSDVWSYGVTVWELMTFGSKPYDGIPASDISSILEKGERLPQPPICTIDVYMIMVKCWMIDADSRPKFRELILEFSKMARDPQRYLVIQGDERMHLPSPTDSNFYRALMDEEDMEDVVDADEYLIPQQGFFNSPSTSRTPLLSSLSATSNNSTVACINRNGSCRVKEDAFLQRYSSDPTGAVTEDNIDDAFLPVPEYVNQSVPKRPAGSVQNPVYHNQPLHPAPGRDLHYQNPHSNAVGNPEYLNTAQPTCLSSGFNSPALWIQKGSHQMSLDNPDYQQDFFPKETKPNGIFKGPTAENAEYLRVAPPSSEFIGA
Epidermal growth factor receptor (Homo sapiens), P00533 [L858R,T790M], sequence (P00533 whole entry T790M/L858R, looked up): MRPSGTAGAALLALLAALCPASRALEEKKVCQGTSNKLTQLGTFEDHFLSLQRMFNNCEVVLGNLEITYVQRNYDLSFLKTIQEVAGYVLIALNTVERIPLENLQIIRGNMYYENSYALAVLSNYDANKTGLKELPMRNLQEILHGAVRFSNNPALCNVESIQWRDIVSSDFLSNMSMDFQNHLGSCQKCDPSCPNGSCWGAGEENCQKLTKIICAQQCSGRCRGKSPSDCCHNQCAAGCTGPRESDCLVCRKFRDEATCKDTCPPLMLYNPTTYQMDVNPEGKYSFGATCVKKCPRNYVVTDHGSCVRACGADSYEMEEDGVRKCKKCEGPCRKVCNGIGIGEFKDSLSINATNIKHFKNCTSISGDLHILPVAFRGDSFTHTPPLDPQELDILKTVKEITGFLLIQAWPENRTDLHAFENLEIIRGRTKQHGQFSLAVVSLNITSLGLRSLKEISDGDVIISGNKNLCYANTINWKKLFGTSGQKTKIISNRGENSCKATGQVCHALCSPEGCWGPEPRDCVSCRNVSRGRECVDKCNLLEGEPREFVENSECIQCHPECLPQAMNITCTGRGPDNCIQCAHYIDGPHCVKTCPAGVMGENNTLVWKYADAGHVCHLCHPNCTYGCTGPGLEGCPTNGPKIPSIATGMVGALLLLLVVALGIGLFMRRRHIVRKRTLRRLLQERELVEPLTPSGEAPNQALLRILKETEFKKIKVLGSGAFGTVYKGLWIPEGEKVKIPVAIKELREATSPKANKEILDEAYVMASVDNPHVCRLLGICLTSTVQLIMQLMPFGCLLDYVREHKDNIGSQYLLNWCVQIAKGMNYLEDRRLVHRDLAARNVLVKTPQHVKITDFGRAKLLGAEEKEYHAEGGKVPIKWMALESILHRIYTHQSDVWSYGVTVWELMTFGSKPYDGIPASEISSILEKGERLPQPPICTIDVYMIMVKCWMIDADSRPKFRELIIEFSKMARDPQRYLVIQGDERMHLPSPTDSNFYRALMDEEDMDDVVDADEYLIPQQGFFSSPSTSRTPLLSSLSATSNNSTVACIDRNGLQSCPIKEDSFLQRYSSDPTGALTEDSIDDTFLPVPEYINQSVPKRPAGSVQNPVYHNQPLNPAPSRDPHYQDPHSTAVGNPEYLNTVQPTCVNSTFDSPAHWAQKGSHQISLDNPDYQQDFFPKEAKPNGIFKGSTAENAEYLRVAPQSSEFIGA
Epidermal growth factor receptor (Homo sapiens), sequence (P00533 whole entry): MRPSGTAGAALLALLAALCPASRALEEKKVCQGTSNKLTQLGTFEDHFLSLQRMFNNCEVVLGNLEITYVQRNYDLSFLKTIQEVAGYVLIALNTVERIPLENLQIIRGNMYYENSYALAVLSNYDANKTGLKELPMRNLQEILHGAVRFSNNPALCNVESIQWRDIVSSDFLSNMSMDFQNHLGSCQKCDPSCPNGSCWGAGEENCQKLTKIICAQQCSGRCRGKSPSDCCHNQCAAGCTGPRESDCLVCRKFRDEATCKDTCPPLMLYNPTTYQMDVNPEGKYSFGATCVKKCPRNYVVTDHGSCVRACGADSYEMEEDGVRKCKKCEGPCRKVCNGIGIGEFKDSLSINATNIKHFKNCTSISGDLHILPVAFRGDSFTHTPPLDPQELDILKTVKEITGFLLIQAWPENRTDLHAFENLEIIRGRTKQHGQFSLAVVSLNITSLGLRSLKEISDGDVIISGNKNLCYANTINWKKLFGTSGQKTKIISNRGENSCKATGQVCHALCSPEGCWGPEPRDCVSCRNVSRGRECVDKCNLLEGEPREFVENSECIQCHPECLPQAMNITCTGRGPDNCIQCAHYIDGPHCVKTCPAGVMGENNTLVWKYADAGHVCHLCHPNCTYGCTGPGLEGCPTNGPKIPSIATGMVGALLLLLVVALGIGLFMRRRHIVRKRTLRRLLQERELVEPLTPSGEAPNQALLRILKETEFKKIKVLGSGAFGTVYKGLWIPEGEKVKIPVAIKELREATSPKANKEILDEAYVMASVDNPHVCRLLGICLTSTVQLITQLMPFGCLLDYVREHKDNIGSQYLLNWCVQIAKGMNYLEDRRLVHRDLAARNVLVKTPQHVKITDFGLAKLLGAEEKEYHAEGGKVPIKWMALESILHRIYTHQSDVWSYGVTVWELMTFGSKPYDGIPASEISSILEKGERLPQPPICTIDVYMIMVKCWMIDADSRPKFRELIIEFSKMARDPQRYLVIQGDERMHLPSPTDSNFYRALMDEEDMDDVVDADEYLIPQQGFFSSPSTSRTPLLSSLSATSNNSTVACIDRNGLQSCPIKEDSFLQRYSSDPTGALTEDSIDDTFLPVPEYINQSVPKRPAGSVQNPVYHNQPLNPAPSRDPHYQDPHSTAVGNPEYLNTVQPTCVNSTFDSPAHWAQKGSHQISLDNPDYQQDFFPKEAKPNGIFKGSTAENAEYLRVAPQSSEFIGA

Compound | GI50 [1] | GI50 [2] | GI50 [4] | GI50 [5] | GI50 [6] | GI50 [3] | also measured
O=C(COc1ccc(-c2cssc2=O)cc1)Nc1ccc2ncnc(Nc3cccc(Br)c3)c2c1 |  |  |  |  |  | > 10 µM | 
COc1cc2c(Nc3cccc(Br)c3)ncnc2cc1OCCCOc1ccc(-c2cssc2=S)cc1 | 0.12 µM | 3.06 µM | 2.4 µM | > 10 µM | 9.23 µM | > 10 µM | 
COc1cc2c(Nc3ccc(F)c(Cl)c3)ncnc2cc1OCCCOc1ccc(-c2cssc2=S)cc1 | 0.27 µM | > 10 µM | > 10 µM | > 10 µM | > 10 µM | > 10 µM | 
COc1cc2c(Nc3ccc([N+](=O)[O-])cc3)ncnc2cc1OCCCOc1ccc(-c2cssc2=S)cc1 | 0.6 µM | 4.08 µM | 1.87 µM | > 10 µM | 3.79 µM | > 10 µM | 
O=C(COc1ccc(-c2cssc2=O)cc1)Nc1ccc2ncnc(Nc3cccc(C(F)(F)F)c3)c2c1 |  |  |  |  |  | > 10 µM | 
C=CCSSCCC(=O)OCCCOc1cc2ncnc(Nc3cccc(Br)c3)c2cc1OC | 0.008 µM | > 10 µM | 0.787 µM | 6.03 µM | > 10 µM | > 10 µM | inhibition [9]: Dose-dependent effect; Activity (NCI-H3255 [10]): 5.19%; Activity (NCI-H3255 [11]): 2.66%; Activity (NCI-H3255 [12]): 88.61%; GI50 [13]: 0.303 µM; Drug metabolism [14]: Metabolite detected; IC50 (HUVEC): > 10 µM; GI50 [15]: 0.0069 µM; Activity (NCI-H3255 [16]): 84.88%; Activity (NCI-H3255 [17]): 10.23%; Activity (NCI-H3255 [18]): 4.89%; Activity (NCI-H3255 [19]): 8.73%; Activity (NCI-H3255 [20]): 60.32%; Activity (NCI-H3255 [21]): 34.49%; Drug metabolism [8]: Metabolite detected
[Cl-].[Cl-].[Zn+2] [ZINC CHLORIDE] |  |  |  |  |  |  | Cell proliferation rate % at 10 µM (NCI-H3255 [22]): 54%
C=CCCSSCC(=O)Nc1ccc2ncnc(Nc3cccc(C(F)(F)F)c3)c2c1 |  |  |  |  |  | > 10 µM | 
C=CC(=O)Nc1cc(Nc2nccc(-c3cn(C)c4ccccc34)n2)c(OC)cc1N(C)CCN(C)C [OSIMERTINIB] |  |  |  |  |  |  | IC50 (HUVEC): 7.28 µM

Continued, in another order:

GI50 [1] | GI50 [2] | GI50 [4] | GI50 [5] | GI50 [6] | Compound | GI50 [3] | also measured
0.25 µM | 9.56 µM | 1.41 µM | > 10 µM | 9.23 µM | COc1cc2c(Nc3ccc(Br)cc3)ncnc2cc1OCCCOc1ccc(-c2cssc2=S)cc1 | > 10 µM | 
0.29 µM | 2.49 µM | 4.36 µM | 3.16 µM | 4.27 µM | O=C(COc1ccc(-c2cssc2=O)cc1)Nc1ccc2ncnc(Nc3ccc(F)c(Cl)c3)c2c1 | > 10 µM | Drug metabolism [7]: Metabolite detected; Drug metabolism [8]: Metabolite detected
0.012 µM | > 10 µM | 0.349 µM | > 10 µM | > 10 µM | C=CCCSSCC(=O)Nc1ccc2ncnc(Nc3ccc(F)c(Cl)c3)c2c1 | > 10 µM | 
0.058 µM | 2.34 µM | 1.35 µM | > 10 µM | 3.91 µM | C=CCSSCCC(=O)OCCCOc1cc2ncnc(Nc3ccc(Br)cc3)c2cc1OC | > 10 µM | 
0.38 µM | 1.98 µM | 7.47 µM | 1.65 µM | 3.79 µM | COc1cc2c(Nc3cccc(C(F)(F)F)c3)ncnc2cc1OCCCOc1ccc(-c2cssc2=S)cc1 | > 10 µM | 
0.83 µM | 3.39 µM | 8.58 µM | 6.35 µM | 2.65 µM | COc1ccc(Nc2ncnc3cc(OCCCOc4ccc(-c5cssc5=S)cc4)c(OC)cc23)cc1OC | > 10 µM | Drug metabolism [7]: Metabolite detected; Drug metabolism [8]: Metabolite detected
0.011 µM | > 10 µM | 0.519 µM | > 10 µM | > 10 µM | C=CCCSSCC(=O)Nc1ccc2ncnc(Nc3cccc(Br)c3)c2c1 | > 10 µM | 
